Test results as given in ChEMBL document CHEMBL4334489, “Asperpyridone A: An Unusual Pyridone Alkaloid Exerts Hypoglycemic Activity through the Insulin Signaling Pathway” (J Nat Prod, 2019).
Calls of active or inactive are those of the source. No cut-off for these calls is given here.

Experiments:
[1] = tested on: HepG2; assay: Effect on 2-NBDG uptake in insulin-resistant human HepG2 cells at 50 uM pretreated with insulin for 24 hrs followed by compound addition incubated for 24 hrs and subsequent 2-NBDG measured after 30 mins by propidium iodide staining based flow cytometry analysis (reference value: 65.4 %); format: functional
[2] = tested on: HepG2; assay: Effect on 2-NBDG uptake in insulin-resistant human HepG2 cells at 750 uM pretreated with insulin for 24 hrs followed by compound addition incubated for 24 hrs and subsequent 2-NBDG measured after 30 mins by propidium iodide staining based flow cytometry analysis (reference value: 65.4 %); format: functional
[3] = tested on: HepG2; assay: Effect on 2-NBDG uptake in insulin-resistant human HepG2 cells at 500 uM pretreated with insulin for 24 hrs followed by compound addition incubated for 24 hrs and subsequent 2-NBDG measured after 30 mins by propidium iodide staining based flow cytometry analysis (reference value: 65.4 %); format: functional
[4] = tested on: HepG2; assay: Effect on 2-NBDG uptake in insulin-resistant human HepG2 cells at 1000 uM pretreated with insulin for 24 hrs followed by compound addition incubated for 24 hrs and subsequent 2-NBDG measured after 30 mins by propidium iodide staining based flow cytometry analysis analysis (reference value: 65.4 %); format: functional
[5] = tested on: HepG2; assay: Effect on 2-NBDG uptake in insulin-resistant human HepG2 cells at 10 uM pretreated with insulin for 24 hrs followed by compound addition incubated for 24 hrs and subsequent 2-NBDG measured after 30 mins by propidium iodide staining based flow cytometry analysis (reference value: 33.4 %); format: functional
[6] = tested on: CT26; assay: Cytotoxicity against mouse CT26 cells; format: cell-based
[7] = tested on: HepG2; assay: Increase in PCK2 gene expression in insulin-resistant human HepG2 cells at 10 uM using SYBR-green based qRT-PCR analysis; format: functional, cell-based
[8] = tested on: HepG2; assay: Increase in FGF21 gene expression in insulin-resistant human HepG2 cells at 10 uM using SYBR-green based qRT-PCR analysis; format: functional, cell-based
In short: (§1)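 HepG2 cells were made insulin-resistant with 0.1 units/mL insulin in serum-free DMEM for 24 h, then treated with compound at several doses (5–25 μM range) against a 1% DMSO vehicle control. Transcript levels of the target genes were quantified by qRT-PCR.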

[9] = tested on: HepG2; assay: Increase in FGF21 gene expression in insulin-resistant human HepG2 cells using SYBR-green based qRT-PCR analysis; format: functional, cell-based; in short: as §1
[10] = tested on: HepG2; assay: Cytotoxicity against human HepG2 cells; format: cell-based
[11] = tested on: HepG2; assay: Effect on 2-NBDG uptake in insulin-resistant human HepG2 cells at 25 uM pretreated with insulin for 24 hrs followed by compound addition incubated for 24 hrs and subsequent 2-NBDG measured after 30 mins by propidium iodide staining based flow cytometry analysis (reference value: 33.4 %); format: functional
[12] = tested on: HepG2; assay: Effect on 2-NBDG uptake in insulin-resistant human HepG2 cells at 1 uM pretreated with insulin for 24 hrs followed by compound addition incubated for 24 hrs and subsequent 2-NBDG measured after 30 mins by propidium iodide staining based flow cytometry analysis (reference value: 33.4 %); format: functional
[13] = tested on: BXPC-3; assay: Cytotoxicity against human BxPC3 cells; format: cell-based
[14] = tested on: HepG2; assay: Effect on 2-NBDG uptake in insulin-resistant human HepG2 cells at 0.2 uM pretreated with insulin for 24 hrs followed by compound addition incubated for 24 hrs and subsequent 2-NBDG measured after 30 mins by propidium iodide staining based flow cytometry analysis (reference value: 33.4 %); format: functional
[15] = tested on: Panc02; assay: Cytotoxicity against mouse Panc02 cells; format: cell-based
[16] = tested on: ASPC1; assay: Cytotoxicity against human AsPC1 cells; format: cell-based
[17] = tested on: HepG2; assay: Antidiabetic activity in human HepG2 cells assessed as increase in glucose consumption at 50 uM by glucose oxidase method; format: functional, cell-based
In short: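 HepG2 cells grown in DMEM with 10% FBS and 1% penicillin/streptomycin at 37 °C under 5% CO2. Cells were treated with 50 μM test compound or 0.1% DMSO vehicle. Glucose remaining in the culture supernatant was measured with a glucose oxidase–peroxidase kit.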

Row | Compound | Activity [1] [%] | Activity [2] [%] | Activity [3] [%] | Activity [4] [%] | Activity [5] [%] | Activity [6] | Activity [7] | Activity [8] | Activity [9] | Activity [10] | Activity [11] [%] | Activity [12] [%] | Activity [13] | Activity [14] [%] | Activity [15] | Activity [16] | Activity [17]
1 | CN(C)C(=N)NC(=N)N [METFORMIN] | 31.9 | 46.1 | 42.5 | 45.6 | – | – | – | – | – | – | – | – | – | – | – | – | –
2 | COn1ccc2c(c1=O)[C@H]1[C@@H](C[C@H](C)C[C@@H]1C)[C@H](C)O2 | – | – | – | – | 53.6 | Non-Toxic | Active | Active | Dose-dependent effect | Non-Toxic | 46.9 | 47.5 | Non-Toxic | 45.1 | Non-Toxic | Non-Toxic | Active
